Experiments:
[1] = target: Human immunodeficiency virus type 1 reverse transcriptase (Human immunodeficiency virus 1, UniProt Q72547); assay: Concentration required to inhibit the HIV-1 reverse transcriptase activity by 50%.
How it was run: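 Purified recombinant HIV-1 RT, RNA-dependent polymerase activity. Substrate: [³H]dGTP, […] (1 Ci/mmol). Reaction 30 min at 37 °C, then acid-insoluble radioactivity counted on glass-fibre filters.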

MT4 [2] = assay: Selectivity index measured as the ratio of CC50 / EC50.; assay type: functional
How it was run: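 Selectivity index: CC50 in mock-infected MT-4 cells divided by EC50 against HIV-1 IIIB cytopathicity in MT-4 cells, both from MTT read-out after 4-day culture.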

MT4 [3] = assay: Concentration required to achieve 50% protection of MT-4 cells from HIV-1-induced cytopathogenicity.; assay type: functional, cell-based; conditions: Homo sapiens
How it was run: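 MT-4 cells (1×10^4/well) exposed to test compound dilutions (DMSO stock 200 mM, diluted in medium), then infected with HIV-1 IIIB at 100 CCID50/well; 4-day incubation at 37 °C; viable cells counted by MTT; EC50 is the dose giving 50% protection from virus-induced cytopathicity; means of at least two separate experiments.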

MT4 [4] = assay: Cytotoxicity against mock-infected MT-4 cells.; assay type: functional; conditions: Homo sapiens
How it was run: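 Mock-infected MT-4 cells (1×10^4/well) incubated 4 days at 37 °C alongside the antiviral assay with serial compound dilutions (from 200 mM DMSO stock); viability read by MTT; CC50 is the dose lowering viability of mock-infected cells by 50%; means of at least two separate experiments.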

| Structure (SMILES) | IC50 [1] | Selectivity index (MT4 [2]) | EC50 (MT4 [3]) | CC50 (MT4 [4]) |
| --- | --- | --- | --- | --- |
| CCC(C)Sc1nc(O)c(C)c(Cc2ccccc2Cl)n1 (stereo not drawn) | 400 nM | >741 SI | 270 nM | > 200000 nM |
| CSc1nc(O)cc(Cc2c(F)cccc2F)n1 | 800 nM | >247 SI | 810 nM | > 200000 nM |
| CCC(C)Sc1nc(O)cc(Cc2cccc([N+](=O)[O-])c2)n1 (stereo not drawn) | 300 nM | 392 SI | 400 nM | 157000 nM |
| CCC(C)Sc1nc(O)cc(Cc2ccccc2)n1 (stereo not drawn) | 1000 nM | 125 SI | – | – |
| CCC(C)Sc1nc(O)c(C)c(Cc2ccccc2)n1 (stereo not drawn) | 500 nM | 140 SI | – | – |
| CCC(C)Sc1nc(O)cc(Cc2c(F)cccc2F)n1 (stereo not drawn) | 50 nM | >5000 SI | 40 nM | > 200000 nM |
| Oc1cc(Cc2ccccc2)nc(SC2CCCC2)n1 | 1600 nM | 86 SI | – | – |
| Cc1c(O)nc(SC2CCCCC2)nc1Cc1c(Cl)cccc1Cl | 4900 nM | >9 SI | 22000 nM | > 200000 nM |
| Oc1cc(Cc2c(F)cccc2F)nc(SC2CCCCC2)n1 | 90 nM | >2500 SI | 80 nM | > 200000 nM |
| Cc1c(O)nc(SC2CCCC2)nc1Cc1c(Cl)cccc1Cl | 1700 nM | >111 SI | 1800 nM | > 200000 nM |
| CCOCn1c(Cc2ccccc2)c(C(C)C)c(=O)[nH]c1=O [EMIVIRINE] | 40 nM | 6666 SI | 30 nM | 200000 nM |
| CSc1nc(O)cc(Cc2c(Cl)cccc2Cl)n1 | 3000 nM | >62 SI | 3200 nM | > 200000 nM |
| CCC(C)Sc1nc(O)c(C)c(Cc2cccc(F)c2)n1 (stereo not drawn) | 1500 nM | >166 SI | 1200 nM | > 200000 nM |
| CCC(C)Sc1nc(O)cc(Cc2cccc(Cl)c2)n1 (stereo not drawn) | 1900 nM | 58 SI | 2000 nM | 116000 nM |
| Cc1c(O)nc(SC2CCCCC2)nc1Cc1c(F)cccc1F | 70 nM | >2222 SI | 90 nM | > 200000 nM |
| CCCCSc1nc(O)c(C)c(Cc2c(Cl)cccc2Cl)n1 | 1150 nM | >171 SI | 1100 nM | > 200000 nM |
| Cc1ccnc2c1NC(=O)c1cccnc1N2C1CC1 [NEVIRAPINE] | – | – | – | > 200000 nM |
| CCC(C)Sc1nc(O)cc(Cc2ccc(Cl)cc2)n1 (stereo not drawn) | 4800 nM | 24 SI | 5000 nM | 120000 nM |
| CCC(C)Sc1nc(O)cc(Cc2cccc(F)c2)n1 (stereo not drawn) | 600 nM | >286 SI | 700 nM | > 200000 nM |
| CCC(C)Sc1nc(O)cc(Cc2ccccc2Cl)n1 (stereo not drawn) | 1600 nM | 200 SI | 1000 nM | 200000 nM |
| CC(C)Sc1nc(O)cc(Cc2c(Cl)cccc2Cl)n1 | 1500 nM | >105 SI | 1900 nM | > 200000 nM |
| CCC(C)Sc1nc(O)c(C)c(Cc2ccc(Cl)cc2)n1 (stereo not drawn) | 8500 nM | >20 SI | 9500 nM | > 200000 nM |
| O=c1cc(Cc2c(F)cccc2F)nc(SC2CCCC2)[nH]1 | 80 nM | >2500 SI | 80 nM | > 200000 nM |
| Cc1c(Cc2c(F)cccc2F)nc(SC2CCCC2)[nH]c1=O | 80 nM | >2500 SI | 80 nM | > 200000 nM |
| Cc1c(Cc2c(F)cccc2F)nc(SC(C)C)[nH]c1=O | 50 nM | >4000 SI | 50 nM | > 200000 nM |
| CCC(C)Sc1nc(O)cc(Cc2c(Cl)cccc2Cl)n1 (stereo not drawn) | 100 nM | >1428 SI | 140 nM | > 200000 nM |

| Structure (SMILES) | IC50 [1] | Selectivity index (MT4 [2]) | EC50 (MT4 [3]) | CC50 (MT4 [4]) |
| --- | --- | --- | --- | --- |
| Oc1cc(Cc2c(Cl)cccc2Cl)nc(SC2CCCC2)n1 | 400 nM | >500 SI | 400 nM | > 200000 nM |
| CCC(C)Sc1nc(O)cc(Cc2ccccc2[N+](=O)[O-])n1 (stereo not drawn) | 300 nM | >800 SI | 250 nM | > 200000 nM |
| Cc1c(O)nc(SCC(C)C)nc1Cc1c(Cl)cccc1Cl | 1100 nM | >166 SI | 1200 nM | > 200000 nM |
| CSc1nc(O)c(C)c(Cc2c(Cl)cccc2Cl)n1 | – | 5.2 SI | 38000 nM | > 200000 nM |
| CCC(C)Sc1nc(O)cc(Cc2ccccc2F)n1 (stereo not drawn) | 300 nM | 769 SI | 260 nM | 200000 nM |
| CCC(C)Sc1nc(O)c(C)c(Cc2c(Cl)cccc2Cl)n1 (stereo not drawn) | 60 nM | >4000 SI | 50 nM | > 200000 nM |
| CCC(C)Sc1nc(O)c(C)c(Cc2ccc(F)cc2)n1 (stereo not drawn) | 13000 nM | 9.5 SI | 11000 nM | 105000 nM |
| CCC(C)Sc1nc(O)c(C)c(Cc2ccccc2F)n1 (stereo not drawn) | 410 nM | 341 SI | 410 nM | 140000 nM |
| CCCCSc1nc(O)cc(Cc2c(Cl)cccc2Cl)n1 | 500 nM | >454 SI | 440 nM | > 200000 nM |
| CCC(C)Sc1nc(O)c(C)c(Cc2ccc([N+](=O)[O-])cc2)n1 (stereo not drawn) | 1800 nM | >100 SI | 2000 nM | > 200000 nM |
| Oc1cc(Cc2c(Cl)cccc2Cl)nc(SC2CCCCC2)n1 | 400 nM | >333 SI | 600 nM | > 200000 nM |
| Cc1c(O)nc(SCC(C)C)nc1Cc1c(F)cccc1F | 90 nM | 1640 SI | 100 nM | 164000 nM |
| Cc1c(O)nc(SC2CCCC2)nc1Cc1ccccc1 | 500 nM | >333 SI | – | > 200000 nM |
| CCC(C)Sc1nc(O)c(C)c(Cc2cccc([N+](=O)[O-])c2)n1 (stereo not drawn) | 400 nM | >571 SI | 350 nM | > 200000 nM |
| CCCCSc1nc(O)c(C)c(Cc2c(F)cccc2F)n1 | 90 nM | >2500 SI | 80 nM | > 200000 nM |
| CCC(C)Sc1nc(O)c(C)c(Cc2c(F)cccc2F)n1 (stereo not drawn) | 50 nM | >4000 SI | 50 nM | > 200000 nM |
| CCCCSc1nc(O)cc(Cc2c(F)cccc2F)n1 | 200 nM | 900 SI | 180 nM | 162000 nM |
| CCC(C)Sc1nc(O)c(C)c(Cc2cccc(Cl)c2)n1 (stereo not drawn) | 900 nM | >208 SI | 960 nM | > 200000 nM |
| CCC(C)Sc1nc(O)cc(Cc2ccc(F)cc2)n1 (stereo not drawn) | 7400 nM | 23 SI | 8700 nM | > 200000 nM |
| Cc1c(O)nc(SC(C)C)nc1Cc1c(Cl)cccc1Cl | 1150 nM | >154 SI | 1300 nM | > 200000 nM |
| CC(C)CSc1nc(O)cc(Cc2c(F)cccc2F)n1 | 200 nM | 1300 SI | 140 nM | 182000 nM |
| CC(C)Sc1nc(Cc2c(F)cccc2F)cc(=O)[nH]1 | 50 nM | >4000 SI | 50 nM | > 200000 nM |
| CC(C)CSc1nc(O)cc(Cc2c(Cl)cccc2Cl)n1 | 600 nM | >444 SI | 450 nM | > 200000 nM |
| CSc1nc(O)c(C)c(Cc2c(F)cccc2F)n1 | 200 nM | 1053 SI | 190 nM | 200000 nM |
| CCC(C)Sc1nc(O)cc(Cc2ccc([N+](=O)[O-])cc2)n1 (stereo not drawn) | 1200 nM | 101 SI | 1500 nM | 151000 nM |
